{"source": "ChEMBL document CHEMBL1649261", "about": "“Pharmacodynamic profile of tigecycline against methicillin-resistant Staphylococcus aureus in an experimental pneumonia model” (Antimicrob Agents Chemother, 2009)", "assay_type_in_all_cases": "functional", "key": {"Staphylococcus aureus [1]": {"test_system": "Staphylococcus aureus", "experiment": "Antibacterial activity against methicillin-susceptible Staphylococcus aureus ATCC 29213 by microdilution method", "how_it_was_run": "(§1)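 Tigecycline MIC measured in triplicate by broth microdilution following CLSI guidelines. Isolates were stored at −80°C in skim milk and subcultured twice on blood agar before testing.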"}, "Staphylococcus aureus [2]": {"test_system": "Staphylococcus aureus", "experiment": "Antibacterial activity against community-acquired methicillin-resistant Staphylococcus aureus 144 by microdilution method", "how_it_was_run": "as §1"}, "Staphylococcus aureus [3]": {"test_system": "Staphylococcus aureus", "experiment": "Antibacterial activity against community-acquired methicillin-resistant Staphylococcus aureus 147 by microdilution method", "how_it_was_run": "as §1"}, "Staphylococcus aureus [4]": {"test_system": "Staphylococcus aureus", "experiment": "Antibacterial activity against hospital-acquired methicillin-resistant Staphylococcus aureus 56 by microdilution method", "how_it_was_run": "as §1"}, "Staphylococcus aureus [5]": {"test_system": "Staphylococcus aureus", "experiment": "Antibacterial activity against hospital-acquired methicillin-resistant Staphylococcus aureus 152 by microdilution method", "how_it_was_run": "as §1"}}, "data": [{"smiles": "C[C@H]1COc2c(N3CCN(C)CC3)c(F)cc3c(=O)c(C(=O)O)cn1c23.C[C@H]1COc2c(N3CCN(C)CC3)c(F)cc3c(=O)c(C(=O)O)cn1c23.O", "note": "[LEVOFLOXACIN]", "values": [{"measurement": "MIC", "setting": "Staphylococcus aureus [1]", "result": 0.25, "unit": "µg/mL"}, {"measurement": "MIC", "setting": "Staphylococcus aureus [2]", "result": 0.5, "unit": "µg/mL"}, {"measurement": "MIC", "setting": "Staphylococcus aureus [3]", "result": 8, "unit": "µg/mL"}, {"measurement": "MIC", "setting": "Staphylococcus aureus [4]", "result": 0.25, "unit": "µg/mL"}, {"measurement": "MIC", "setting": "Staphylococcus aureus [5]", "result": 0.25, "unit": "µg/mL"}]}]}
